Experimental findings from the RNAGym collection of RNA variant scans (doi:10.1126/science.aae0568) are described below.

Fewer inactive variants are shown than the library holds.

First the molecules themselves.
B1: tRNA (parent)
chain: GUUCCGUUGGCGUAAUGGUAACGCGUCUCCCUCCUAAGGAGAAGACUGCGGGUUCGAGUCCCGUACGGAACG

Variants of B1 are the subject of this series. The experiment in a line: yeast fitness relative to wild type (ratio to wild type); higher = fitter; tRNA-Arg(CCU), competitive growth, 37 C, YPD. The essentials:
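The tRNA-Arg(CCU) gene variants were made by chemical synthesis with a 3% per-site mutation rate at 69 sites and inserted at the native genomic locus of Saccharomyces cerevisiae. After pooling, the strains were competed in YPD at 37°C for 24 hours in six parallel replicates. Gene amplicons from the start population and each end population were read by 100-nucleotide paired-end sequencing, and Darwinian fitness relative to wild type was taken from genotype frequency changes. Genotypes needed ≥ 100 starting reads, and estimates < 0.5 were set to 0.5.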
For G12C A20U A21G C22G G50A C61A, the yeast fitness was not above 0.5.

As for C5G C11G C34U, the yeast fitness was 0.576.

On to G10C G12C C46G C55U, for which the yeast fitness was not above 0.5.

Regarding G6A U54G, the yeast fitness stood at 0.611.

Take A14C C62U: the yeast fitness amounted to 0.853.

Take U47G C49A A69U: the yeast fitness was determined as 0.573.

Take C4G A21G A45U C49U: the yeast fitness is not above 0.5.

With A14U A42U, the yeast fitness stood at 0.652.

Turning to U7A G10A G41U C49U, the yeast fitness was 0.615.

As for C49G G52A C61G, the yeast fitness worked out at 0.534.

As for C11U A20G C22A G23C U28G A43G A57G A70U, the yeast fitness came out at 0.587.

Turning to A43G C66U, the yeast fitness turned out to be 0.887.

As to U32A C33G C60A, the yeast fitness was not above 0.5.

As for U13G C22U A45U U59C, the yeast fitness worked out at 0.54.

For the variant U26A A36G A70U, the yeast fitness is 0.584.

Consider C27G A36C, for which the yeast fitness is not above 0.5.

Regarding C22U G52A C60U, the yeast fitness turned out to be 0.598.

Turning to C5U C27A A42U C49G, the yeast fitness is 0.763.

For the variant A20C U35C G51C A57G C60G A70U, the yeast fitness was not above 0.5.

With A14C C55A A65U, the yeast fitness is not above 0.5.

C24U U26G G51A: the yeast fitness was not above 0.5.

In the case of G18C A42U U54A G58C, the yeast fitness was 0.574.

Consider C27U G44A, for which the yeast fitness was 0.887.

With U2G U19A A21G G39C C60G G67C, the yeast fitness is not above 0.5.

As for C4U G58C A69U, the yeast fitness was 0.785.

In the case of A45U G48A C66G, the yeast fitness was not above 0.5.

For U13A A15C A45G C55U C61G A69C, the yeast fitness is not above 0.5.

In the case of U47A C49U A65C, the yeast fitness was 0.702.

As for C5A U54A C55G A65C, the yeast fitness is not above 0.5.

In the case of U3C C46A G67A A70C, the yeast fitness was 0.556.

Consider U16A C24G, for which the yeast fitness stood at 0.528.

Regarding U8C C27A G52A C62G A69G, the yeast fitness was not above 0.5.

Turning to A43U G44A C46A, the yeast fitness turned out to be 0.654.

For the variant C11G G18A G23A C60G, the yeast fitness was not above 0.5.

Take G58C C62G: the yeast fitness was 0.755.

Turning to C22G U26A, the yeast fitness was 1.08.

As for A21U G48C C55A C66U, the yeast fitness was not above 0.5.

G12A C60A: the yeast fitness worked out at 0.579.

For the variant U2G G9C A20G A42C C46G C49U C62A A69C, the yeast fitness was not above 0.5.

Turning to C5G A15C G58A G67C, the yeast fitness was not above 0.5.

Consider A14U A21U G67C, for which the yeast fitness stood at 0.596.

Take C11U U16C G23A A36C: the yeast fitness was not above 0.5.

On to C22A C24G A36C, for which the yeast fitness is not above 0.5.

Take U19A C30G A40C C62G C66G A69C: the yeast fitness was not above 0.5.

In the case of G25C C61U, the yeast fitness worked out at 1.1.

On to U2C G50C, for which the yeast fitness was 0.733.

For U2A U19A G44A, the yeast fitness was determined as 0.544.

Take A42C G56A: the yeast fitness came to 1.01.

On to C4U C24G, for which the yeast fitness was determined as 0.591.

As for A20U C34A C66A, the yeast fitness is not above 0.5.

For the variant C5U A42G A65C, the yeast fitness came to 0.596.

Turning to G44C A69C, the yeast fitness turned out to be 0.85.

On to A20U G23C U35G, for which the yeast fitness amounted to 0.643.

For U8A U35C A42C G67A, the yeast fitness amounted to 0.568.

For U13A A21C A42G, the yeast fitness was 0.502.

On to U28C U47A C49U G63C, for which the yeast fitness is 0.683.

As for G17A C34G, the yeast fitness stood at 0.569.

For A42G A45C G48C, the yeast fitness was not above 0.5.

On to U7C U32G G68C, for which the yeast fitness was not above 0.5.

Turning to C4A G56A C62U, the yeast fitness stood at 0.626.

In the case of C5G C34A, the yeast fitness was found to be 0.702.

Turning to G6A A14G C22G U35G A40C A70G, the yeast fitness is not above 0.5.

In the case of C5U G25C A36C A40U, the yeast fitness is not above 0.5.

On to A14C C22G G25A C31U, for which the yeast fitness was determined as 0.528.

In the case of C34G A37C C62U C66A, the yeast fitness was not above 0.5.

Turning to U13A C31A G44A A65G A70U, the yeast fitness was not above 0.5.

In the case of U26C A42G G67U, the yeast fitness was 0.647.

In the case of C31A A57U, the yeast fitness was determined as 0.626.

For the variant G10C A42G A57U, the yeast fitness was not above 0.5.

On to U7A C30U C33U C46U, for which the yeast fitness is not above 0.5.

Take U7C C33G: the yeast fitness amounted to 0.58.

On to U8C G17A C46A A65G, for which the yeast fitness was not above 0.5.

U3C G12A G50A: the yeast fitness turned out to be 0.662.

Turning to U32A C61A A65U, the yeast fitness is not above 0.5.

For A37C G38C, the yeast fitness was found to be 0.502.

Turning to G6A A21C U47A G68A, the yeast fitness is not above 0.5.

With U8G G10A C11G U19G A40G C55U C60U, the yeast fitness turned out to be 0.511.

Regarding C33G A43C G68A, the yeast fitness is not above 0.5.

G10C G51C A65U: the yeast fitness was not above 0.5.

Take U35G A42G U47A: the yeast fitness is not above 0.5.

On to G25C G44A A69U, for which the yeast fitness was 0.622.

Turning to C22G C31G C49U U54G, the yeast fitness was found to be 0.568.

As to U16A C31A A40C G52C, the yeast fitness was not above 0.5.

For C11G A14U U59G, the yeast fitness was not above 0.5.

Take U7A U8A G10C C27G C34G A45C G68U: the yeast fitness is not above 0.5.

C4G G68C: the yeast fitness worked out at 0.971.

For C4U A21G C46A, the yeast fitness is 0.899.

Regarding C5G C24G, the yeast fitness came to 0.604.

As to U2G A15C G17C C22G C24A C31A G67C, the yeast fitness is 0.579.

With C11U U47A C60G C62A, the yeast fitness is not above 0.5.

Turning to C11A G12A G25A, the yeast fitness stood at 0.604.

In the case of C24U U26C C27A A69U, the yeast fitness is not above 0.5.

Take C34G A40C G44A A69U: the yeast fitness was not above 0.5.

C4A C22U U54A: the yeast fitness came to 0.685.

On to A37C A65U, for which the yeast fitness was 0.866.

As to C5G G12C U19A C31A, the yeast fitness was not above 0.5.

Regarding A14U C27U C55G, the yeast fitness turned out to be 0.517.

Turning to G12C G44C C66U, the yeast fitness was determined as 0.573.

U32A C55A C61U: the yeast fitness came to 0.536.

Take A20C C31U A40G G52C A65G: the yeast fitness was found to be 0.551.

Regarding U3A U19A C24U, the yeast fitness was determined as 0.74.

In the case of U16C U59A, the yeast fitness was 0.852.

With C5U U7C U13G A36C C46U, the yeast fitness came out at 0.757.

On to G38C A43G C60U C62U A70C, for which the yeast fitness was not above 0.5.

As to C55U C61U, the yeast fitness came out at 0.75.

For the variant U7G G56A C62A, the yeast fitness was determined as 0.572.

With C11A U47A A70C, the yeast fitness was not above 0.5.

For the variant U8A C11A C24U G67C, the yeast fitness was not above 0.5.

A15G U64A: the yeast fitness was found to be 0.706.

Consider U2A A21C C29U G56C, for which the yeast fitness was not above 0.5.

For G18C U26G, the yeast fitness stood at 0.644.

On to U19C C33G C34U U54A C66U, for which the yeast fitness was determined as 0.524.

With U2C C55U, the yeast fitness is 0.792.

For C4U U7G G56C C60G C66U, the yeast fitness is not above 0.5.

On to C5U G17C C30A, for which the yeast fitness was found to be 0.548.

On to A20U C31U C49U, for which the yeast fitness came to 0.773.

As for C5U C24U C33U G44C G68A, the yeast fitness was not above 0.5.

For the variant A37C U47G U53A, the yeast fitness turned out to be 0.535.

Take C4U U8A U13C U35C C46A: the yeast fitness was not above 0.5.

For C30G G58C C60U A65G, the yeast fitness was not above 0.5.

Take U19A G23C C30G U47A: the yeast fitness is 0.594.

For C5G U59A, the yeast fitness is 0.896.

C5G C46G A65G: the yeast fitness is 0.594.

Turning to U2A A14C A37C, the yeast fitness was not above 0.5.

Regarding U7C A57U, the yeast fitness was 0.749.

As to U7G C31U C33G A42U, the yeast fitness is 0.563.

As for A15U C33U G44C C55A, the yeast fitness is not above 0.5.

On to C27U A40G G44A C62A, for which the yeast fitness came to 0.51.

Take A14C C27G C46G C62U: the yeast fitness is not above 0.5.

U2A C29G G58A: the yeast fitness was not above 0.5.

For G12A A40U G52C C60G, the yeast fitness is not above 0.5.

On to A14C A37C G51A U59A, for which the yeast fitness was 0.56.

As to U7A A15C C27A U47C, the yeast fitness was not above 0.5.

As for U3C A40U, the yeast fitness is 0.976.

Turning to C30A C49A, the yeast fitness is 0.699.

U7C C11G U32G: the yeast fitness is not above 0.5.

Consider G50C A69U, for which the yeast fitness was 0.833.

Take G12A C29A A42U A45U C61G: the yeast fitness was not above 0.5.

For the variant C34A G67U, the yeast fitness was 0.717.

C4G U28G: the yeast fitness worked out at 0.696.

As for C27U U28A U32A C34U A36C U47C C55A, the yeast fitness was not above 0.5.

As for C5U C27A C61U, the yeast fitness came to 0.589.

Take C11G C29U C34U G51C C66U: the yeast fitness is not above 0.5.

As for U19C A40G G48A, the yeast fitness turned out to be 0.718.

Turning to U19G C22U G52A, the yeast fitness is not above 0.5.

In the case of U13G C22U G63A, the yeast fitness turned out to be 0.707.

For the variant A21C C33U C55A, the yeast fitness was found to be 0.533.

With U64A A69U, the yeast fitness came to 0.834.

C5A G50A G68C: the yeast fitness was not above 0.5.

With C4G G6C U8G G17A U32C, the yeast fitness was not above 0.5.

On to U28A C31G G48A G51C C55G, for which the yeast fitness worked out at 0.523.

In the case of G6C U13G, the yeast fitness was 0.56.

With C22A C31G G41C G63C A70U, the yeast fitness is not above 0.5.

Consider U19A C61U, for which the yeast fitness stood at 0.983.

With C4U A42C A43C C49U A70C, the yeast fitness was not above 0.5.

Consider A43U G56C, for which the yeast fitness is 0.702.

On to G17A A37C C55U, for which the yeast fitness worked out at 0.56.

Turning to C31A A43U C61A, the yeast fitness was not above 0.5.

Turning to U2C C22U, the yeast fitness was 0.842.

For G23A C49A U59C C62U A65U A70C, the yeast fitness was 0.524.

Regarding U2G C62U, the yeast fitness was found to be 0.863.

As to G50C U54A, the yeast fitness stood at 0.524.

Take U2A C31A U47C A69U: the yeast fitness is not above 0.5.

With U2G A21C C22U C60G, the yeast fitness was not above 0.5.

Take A37U U59C: the yeast fitness was found to be 0.721.

For G9C G44A C60G, the yeast fitness is not above 0.5.

Consider U2A G12U G23A A36U G58C C60U, for which the yeast fitness was not above 0.5.
